Experimental data of several laboratories.
pIC50: −log10 of the molar value.
Target: Amine oxidase [flavin-containing] B (MAOB, Homo sapiens, UniProt P27338)
Observed: enzyme activity
Action: inhibitor
Residues used in one study (P27338 1-520): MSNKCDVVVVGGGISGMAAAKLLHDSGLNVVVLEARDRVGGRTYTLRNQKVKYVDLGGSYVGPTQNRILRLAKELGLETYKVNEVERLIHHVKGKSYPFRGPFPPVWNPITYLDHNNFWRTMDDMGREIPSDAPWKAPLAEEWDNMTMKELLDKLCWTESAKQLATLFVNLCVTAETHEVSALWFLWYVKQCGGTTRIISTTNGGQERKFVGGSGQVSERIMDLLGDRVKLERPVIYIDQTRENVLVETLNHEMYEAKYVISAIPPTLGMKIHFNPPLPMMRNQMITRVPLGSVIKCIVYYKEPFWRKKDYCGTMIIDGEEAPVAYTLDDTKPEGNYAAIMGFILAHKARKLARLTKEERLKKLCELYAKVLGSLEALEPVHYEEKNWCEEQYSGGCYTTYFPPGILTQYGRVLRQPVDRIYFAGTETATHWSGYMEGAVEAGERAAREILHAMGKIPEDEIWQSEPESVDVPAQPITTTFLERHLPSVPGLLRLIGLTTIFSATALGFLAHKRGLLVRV

SMILES | technique | pIC50
O=C(Nc1ccc(OC(F)(F)F)cc1)c1cc(Cl)ccc1O | – | 6.89
CSc1ccc(CNc2nc3ccccc3n3cnnc23)cc1 | fluorescence | 6.60
CCn1c(-c2nc3ccc(C(=O)N4CCCC(N)C4)cc3n2C)cc2ccccc21 (stereo not shown) | – | 4.70
COc1ccc(/C=C/C(=O)N2CCC(Cc3ccccc3)CC2)cc1OC | fluorescence | 5.96
O=c1[nH]c(-c2ccccc2)cnc1-c1ccccc1 | fluorescence | 6.85
COc1cc(/C=C/C(=O)N2CCC(Cc3ccccc3)CC2)ccc1OCc1ccccc1 | fluorescence | 5.42
O=C(Nc1ccc([N+](=O)[O-])cc1Cl)c1cc2ccccc2o1 | – | 6.91
C#CCOc1ccc(/C=C/C(=O)N2CCC(Cc3ccccc3)CC2)cc1OC | fluorescence | 6.49
O=C1C[C@@H](c2ccc(O)cc2)Oc2cc(O)cc(O)c21 | – | 6.57
Cn1c(=O)[nH]c(=O)n2c(CC(=O)Nc3cccc4ccccc34)cnc12 | fluorescence | 5.06
O=C1c2c(O)cc(O)cc2O[C@H](c2ccc(O)cc2)[C@H]1O | – | 4.17
Cn1c(=O)c2ccc(C(=O)Nc3ccccc3F)nc2n(C)c1=O | fluorescence | 7.21
O=c1cc(-c2ccc(O)cc2)oc2c([C@@H]3O[C@H](CO)[C@@H](O)[C@H](O)[C@H]3O)c(O)c([C@@H]3O[C@H](CO)[C@@H](O)[C@H](O)[C@H]3O)c(O)c12 | – | 4.36
Nc1nn(-c2ccccc2)nc1C(=O)O | fluorescence | < 5.00
COc1cc(/C=C/C(=O)N2CCc3ccccc3C2)ccc1OCc1ccccc1 | fluorescence | 5.51
O=C1C[C@@H](c2cc(O)cc(O)c2)Oc2cc(O)ccc21 | – | 4.92
